Measured values of several laboratories.
Lines come from different studies, so protocols differ.
LCK: Tyrosine-protein kinase Lck (LCK, Homo sapiens, UniProt P06239)
LCK phosphorylated: Tyrosine-protein kinase Lck, phosphorylated (LCK, Homo sapiens, UniProt P06239)

SMILES	target	effect on	action	method	tested at	measurement	value
CNCc1ccc(-c2cc(-c3nc(-c4ccc(S(=O)(=O)C(C)C)cc4)cnc3N)on2)cc1	LCK	enzyme activity	inhibitor		2 µM	inhibition	64%
COc1cc(/C=C/C(=O)CC(=O)/C=C/c2ccc(O)c(OC)c2)ccc1O	LCK	enzyme activity	inhibitor		1 µM	activity vs control	80%
CC1CCCN1c1nccc(-c2cnn3ncccc23)n1 (stereo not shown)	LCK	cell-free assay			1 µM	remaining signal	100%
CNC(=O)c1cc2c(Oc3ccc(NC(=O)C4(C(=O)Nc5ccc(F)cc5)CC4)cc3)ccnc2cc1OC	LCK	enzyme activity	inhibitor	radiometric	1 µM	inhibition	99%
c1nc2c(Nc3ccc4c(c3)OCCO4)nc(Nc3ccc4c(c3)OCCO4)nc2[nH]1	LCK	enzyme activity	inhibitor		10 µM	activity vs control	2.1%
COc1cc2ncnc(Nc3ccc(Oc4ccccc4)cc3C)c2cc1OC	LCK	enzyme activity	inhibitor		1 µM	inhibition	92%
O=C1c2ccccc2-c2n[nH]c3cccc1c23	LCK	enzyme activity	inhibitor		0.5 µM	activity vs control	97.1%
O=C(Nc1cccnn1)N1CC(C/C=C/c2cncc(Oc3ccc(C(F)(F)F)cn3)n2)C1	LCK	cell-free assay		competition with immobilised ligand	1 µM	remaining binding	100%
Cc1cc(NC(=O)c2cccc3cc(-c4cccc5[nH]nc(N)c45)ccc23)ccc1F	LCK phosphorylated	enzyme activity	inhibitor		0.1 µM	activity vs control	88%
FC(F)(F)Oc1cccc(-c2cnc3ccc(-c4ccncc4)nn23)c1	LCK	enzyme activity	inhibitor	radiometric	1 µM	activity vs control	35%
C=CC(=O)Nc1cc(Nc2nccc(Nc3cc(Cl)c(F)cc3C(C)(C)O)n2)c(OC)cc1N1CC[C@@H](N(C)C)C1	LCK phosphorylated	enzyme activity	inhibitor		1 µM	inhibition	5%
CNC(=O)Nc1ccc2c(c1)[C@@]1(CC2)OC(=O)N(CC(=O)N(Cc2ccc(F)cc2)[C@@H](C)C(F)(F)F)C1=O	LCK	cell-free assay		competition with immobilised ligand	1 µM	remaining binding	86%
Cc1ccc(Nc2nccc(N(C)c3ccc4c(C)n(C)nc4c3)n2)cc1S(N)(=O)=O	LCK	enzyme activity	inhibitor		0.3 µM	inhibition	59%
O=C(O)c1cc(-c2ccc(C3CCNCC3)cc2)c2ccc(-c3ccc(C(F)(F)F)cc3)cc2c1	LCK	cell-free assay		competition with immobilised ligand	1 µM	remaining binding	100%
Cc1ccc(C(=O)NCc2ccsc2)cc1C#Cc1cn(C(C)C)c2ncnc(N)c12	LCK	enzyme activity	inhibitor		1 µM	activity vs control	3%
COc1cc(-c2cn(C3CCc4c(F)cccc4N(CC(F)(F)F)C3=O)nn2)ccc1-n1cnc(C)c1 (stereo not shown)	LCK	cell-free assay		competition with immobilised ligand	1 µM	remaining binding	100%
CC(C)(C)n1nc(Cc2cccc3ccccc23)c2c(N)ncnc21	LCK	enzyme activity	inhibitor		0.5 µM	activity vs control	80.4%
C[C@@H](c1cccc(C#N)c1)n1cc(Cl)cc(C(N)=O)c1=N	LCK	binding		competition with immobilised ligand	1 µM	remaining binding	90%
CN(C)C1CCN(CC#Cc2nn(C3CCCC3)c3nc(NCc4ccccc4)ncc23)C1 (stereo not shown)	LCK	enzyme activity	inhibitor	FRET	0.1 µM	inhibition	17%
CSc1cccnc1N1CCN(Cc2nc3ccccc3[nH]2)CC1	LCK	binding		competition with immobilised ligand	1 µM	remaining binding	100%
CN(C)c1ncc(F)c(-c2cnn3ncccc23)n1	LCK	cell-free assay			1 µM	remaining signal	76%
CC(=O)C1=C(C)N(c2cccc(C(F)(F)F)c2)C(=O)N[C@@H]1c1ccc(C#N)nc1	LCK	cell-free assay		competition with immobilised ligand	1 µM	remaining binding	100%
CNc1cccc2cc(C(=O)Nc3ccc(C(=O)O)cc3)c(=O)[nH]c12	LCK	enzyme activity	inhibitor		10 µM	inhibition	0.91%
CCS(=O)(=O)c1cc2cc(C[C@](O)(CC(C)(C)c3ccc(F)cc3C(N)=O)C(F)(F)F)[nH]c2cn1	LCK	cell-free assay		competition with immobilised ligand	1 µM	remaining binding	100%
Cc1cnn2ncc(-c3ccnc(N(C)C)n3)c2c1	LCK	cell-free assay			1 µM	remaining signal	100%
